Reference: paper PMC3086613 (Theranostics, 2011)

Columns and labels:
PC-3 cells [1] = test: Cell uptake of 18F-labeled BBN peptides; type: cell-based, human; settings: for PC-3 cell uptake peak value (percent added radioactivity): 37 °C, 15 min, n = 3, mean ± SD; for Cell uptake at 37 °C versus 4 °C: PC-3 cells
Procedure, shortened: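 PC-3 cells (F-12K, 10% FBS, 37 °C, 5% CO2) were seeded at 1 × 10^5 per well overnight, washed three times with PBS, and given ~0.5 μCi/well radiotracer in triplicate at 37 °C. At 15, 30, 60 and 120 min, cells were rinsed with PBS and lysed with 0.1 M NaOH. Lysate activity was gamma-counted and expressed as percent added radioactivity.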

PC-3 cells [2] = test: Cell washout; type: cell-based, human; settings: 37 °C, serum-free medium devoid of radioactivity
Procedure, shortened: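 PC-3 cells were seeded at 1 × 10^5 per well overnight, PBS-rinsed, then loaded with ~0.5 μCi/well radiotracer in triplicate for 2 h at 37 °C. After a PBS wash they were re-incubated in serum-free medium. At 0, 15, 30, 60 and 120 min, cells were PBS-washed and lysed in 0.1 M NaOH. Retained activity was gamma-counted as percent added radioactivity.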

[3] = tested on: PC-3 tumor-bearing nude mice; test: Small animal microPET imaging, ROI-derived radioactivity accumulation; type: in vivo; settings: 3.7 MBq i.v.; PC-3 tumor-bearing mice; n = 3/group
Procedure, shortened: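 Male athymic nude mice carried PC-3 xenografts (5 × 10^6 cells s.c., front flank; 100–300 mm3 after 3–4 weeks). Under isoflurane, ~3.7 MBq (100 μCi) radiotracer was given via tail vein. Five-minute static scans were taken at 30 min, 1 h and 2 h (2D OSEM, no attenuation or scatter correction). ROIs on decay-corrected coronal images gave %ID/g, assuming 1 g/mL; n = 3/group.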

| Substance | PC-3 cell uptake peak value (percent added radioactivity) (PC-3 cells [1]) | Cell uptake at 37 °C versus 4 °C (PC-3 cells [1]) | Washout rate from PC-3 cells (PC-3 cells [2]) | Activity accumulation in non-target organs on PET images (in words) [3] | Tumor uptake on PET images (in words) [3] |
| --- | --- | --- | --- | --- | --- |
| 18F-FP- GGGRDN-FQWAVGHLM-NHEt [^18F-FP-MATBBN] | 0.3 ± 0.07% | no significant difference | Much faster washout rate |  |  |
| 18F-FP- GGGRDN-QWAVGHLM-NH2 [^18F-FP-MAGBBN] | 1.2 ± 0.07% | 2 fold | slower washout |  |  |
| 18F-FP-Aca-QWAVGHLM-NH2 [^18F-FP-AGBBN] |  |  |  | very high liver, bile and intestinal uptake | some tumor accumulation |
| 18F-FP-FQWAVGHL-NHEt [^18F-FP-ATBBN] |  |  |  | rapid and prominent activity accumulation in the liver and intestines | almost no tumor uptake |
